Results as given in PMC8041090 (SLAS discovery : advancing life sciences R & D, 2016).

Experiments:
[1] = molecular target: PP1C (Homo sapiens, UniProt P62136); assay: Radiolabeled phosphoprotein substrate confirmation assay; assay type: biochemical
Summary of the method: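 Purified PP1C catalytic subunit (working stock kept at −20 °C in tris with 50% glycerol, 2 mM DTT, 0.1 mg/mL BSA, 2 mM MnCl₂) was assayed in single tubes against [³²P]- or [³³P]-phosphorylase A in HEPES pH 7.0 PP1C buffer (BSA, Triton X-100, DTT, ascorbate, MnCl₂). Liberated labelled orthophosphate was quantified and expressed as percentage of DMF-vehicle control activity; serial dilutions, n = 3.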

[2] = molecular target: T1, PP5C (Homo sapiens, UniProt P53041); assay: PP5C OMFP FLINT inhibition assay, 1536-well uHTS format; assay type: biochemical
T1 sequence (P53041 1-499): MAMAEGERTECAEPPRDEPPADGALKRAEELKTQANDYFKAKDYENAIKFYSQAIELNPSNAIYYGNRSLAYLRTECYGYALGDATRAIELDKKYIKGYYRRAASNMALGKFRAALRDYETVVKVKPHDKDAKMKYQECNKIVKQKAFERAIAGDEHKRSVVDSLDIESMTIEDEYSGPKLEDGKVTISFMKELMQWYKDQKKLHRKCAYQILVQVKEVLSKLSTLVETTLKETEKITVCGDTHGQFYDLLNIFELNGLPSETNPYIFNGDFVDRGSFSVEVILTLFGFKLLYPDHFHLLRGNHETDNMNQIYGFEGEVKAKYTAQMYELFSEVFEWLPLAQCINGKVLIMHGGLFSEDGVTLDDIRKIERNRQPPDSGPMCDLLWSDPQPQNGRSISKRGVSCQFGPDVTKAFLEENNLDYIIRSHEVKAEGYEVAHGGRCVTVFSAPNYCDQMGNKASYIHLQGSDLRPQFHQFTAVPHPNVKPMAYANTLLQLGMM

[3] = tested on: PP2AC; conditions: read-out: IC50, PP2AC; ref [4],[6]; cited from earlier work
[4] = tested on: PP4C; conditions: read-out: IC50, PP4C; ref [4],[6]; cited from earlier work
[5] = tested on: PP1C; conditions: read-out: IC50, PP1C; ref [4],[6]; cited from earlier work
[6] = tested on: PP5C; conditions: read-out: IC50, PP5C; ref [4],[6]; cited from earlier work

Sequence of PP1C (Homo sapiens, UniProt P62136) (P62136 whole entry): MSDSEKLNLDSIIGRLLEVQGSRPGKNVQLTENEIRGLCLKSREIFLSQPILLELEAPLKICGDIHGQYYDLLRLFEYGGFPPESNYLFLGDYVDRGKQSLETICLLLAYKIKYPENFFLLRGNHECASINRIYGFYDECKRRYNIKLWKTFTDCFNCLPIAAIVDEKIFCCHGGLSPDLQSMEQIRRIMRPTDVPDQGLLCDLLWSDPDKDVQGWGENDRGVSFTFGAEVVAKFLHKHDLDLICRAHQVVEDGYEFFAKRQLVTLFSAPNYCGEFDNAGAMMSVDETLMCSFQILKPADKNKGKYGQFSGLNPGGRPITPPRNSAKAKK

SMILES: COc1ccc(NC(=O)C2C3CCC(O3)C2C(=O)O)c(OC)c1 (stereo not drawn) [SID 93617938, 3-{[(2,4-dimethoxyphenyl)amino]carbonyl}−7-oxabicyclo[2.2.1]heptane-2-carboxylic acid]
- IC50 [1]: 18.9 µM

SMILES: C[C@@]12C(=O)OC(=O)[C@]1(C)[C@H]1CC[C@@H]2O1 [cantharidin]
- IC50 [2]: 0.52 µM

SMILES: C[C@@](O)(/C=C/[C@H]1CC=CC(=O)O1)[C@@H](C[C@@H](O)\C=C/C=C\C=C\CO)OP(=O)(O)O [fostriecin]
- IC50 [3]: < 0.002 µM
- IC50 [4]: < 0.002 µM
- IC50 [5]: > 70 µM
- IC50 [6]: > 70 µM
